The values below come from ChEMBL document CHEMBL1149202, “N-Aryl-gamma-lactams as integrin alphavbeta3 antagonists” (Bioorg Med Chem Lett, 2004).

A value given as a limit tells only on which side of the number the result lay.

In one experiment the target is Integrin alpha-V/beta-3 (Homo sapiens, UniProt P05106+P06756). Kind of experiment: Binding affinity towards vitronectin receptor (AlphaV-beta3 integrin). Type of experiment: protein-complex assay. The method in brief: (§1)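 Purified integrin (αvβ3; αIIbβ3) was bead-coupled overnight at 4 °C. Competitive electrochemiluminescent binding used Ru-labelled vitronectin for αvβ3 and Ru-labelled fibrinogen for αIIbβ3, in pH 7.5 Tris buffer with Ca2+, Mg2+, Mn2+, 1% BSA and 0.05% Tween-20, for 2 h at 25 °C. DMSO serial dilutions were used. Nonspecific binding was taken with excess unlabelled ligand or 5 mM EDTA. Ki came from a four-parameter fit, SD of ≥2 determinations.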

For experiment [1], the target named is Integrin alpha-IIb/beta-3 (Homo sapiens, UniProt P05106+P08514). The experiment can be described thus: Affinity for alphaIIb-beta3 integrin. Type of experiment: protein-complex assay. The method in brief: as §1
Sequence of Integrin alpha-IIb/beta-3 (P05106 27-788 limits assumed): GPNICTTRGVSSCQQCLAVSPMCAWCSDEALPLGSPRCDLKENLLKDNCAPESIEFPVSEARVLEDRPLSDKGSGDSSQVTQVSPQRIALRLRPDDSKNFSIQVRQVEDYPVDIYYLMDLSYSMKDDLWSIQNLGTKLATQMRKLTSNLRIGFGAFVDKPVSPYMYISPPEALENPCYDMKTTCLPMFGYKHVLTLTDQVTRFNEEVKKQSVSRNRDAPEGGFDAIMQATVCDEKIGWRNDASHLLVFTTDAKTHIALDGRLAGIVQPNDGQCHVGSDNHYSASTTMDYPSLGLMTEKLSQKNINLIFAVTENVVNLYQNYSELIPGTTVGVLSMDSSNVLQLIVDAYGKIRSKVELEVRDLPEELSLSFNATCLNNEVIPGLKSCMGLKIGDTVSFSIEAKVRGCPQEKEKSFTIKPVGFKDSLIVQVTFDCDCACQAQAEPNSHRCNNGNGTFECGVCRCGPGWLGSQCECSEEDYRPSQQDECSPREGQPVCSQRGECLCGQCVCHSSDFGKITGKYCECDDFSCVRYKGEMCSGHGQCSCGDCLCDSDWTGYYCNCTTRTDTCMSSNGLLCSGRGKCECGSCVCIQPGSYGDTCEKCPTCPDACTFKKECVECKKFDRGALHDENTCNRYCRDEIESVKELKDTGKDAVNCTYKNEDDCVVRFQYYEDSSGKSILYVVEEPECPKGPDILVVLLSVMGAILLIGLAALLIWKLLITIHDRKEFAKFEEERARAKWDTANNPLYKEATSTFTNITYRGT
Sequence of Integrin alpha-IIb/beta-3 (P08514 32-887 limits assumed): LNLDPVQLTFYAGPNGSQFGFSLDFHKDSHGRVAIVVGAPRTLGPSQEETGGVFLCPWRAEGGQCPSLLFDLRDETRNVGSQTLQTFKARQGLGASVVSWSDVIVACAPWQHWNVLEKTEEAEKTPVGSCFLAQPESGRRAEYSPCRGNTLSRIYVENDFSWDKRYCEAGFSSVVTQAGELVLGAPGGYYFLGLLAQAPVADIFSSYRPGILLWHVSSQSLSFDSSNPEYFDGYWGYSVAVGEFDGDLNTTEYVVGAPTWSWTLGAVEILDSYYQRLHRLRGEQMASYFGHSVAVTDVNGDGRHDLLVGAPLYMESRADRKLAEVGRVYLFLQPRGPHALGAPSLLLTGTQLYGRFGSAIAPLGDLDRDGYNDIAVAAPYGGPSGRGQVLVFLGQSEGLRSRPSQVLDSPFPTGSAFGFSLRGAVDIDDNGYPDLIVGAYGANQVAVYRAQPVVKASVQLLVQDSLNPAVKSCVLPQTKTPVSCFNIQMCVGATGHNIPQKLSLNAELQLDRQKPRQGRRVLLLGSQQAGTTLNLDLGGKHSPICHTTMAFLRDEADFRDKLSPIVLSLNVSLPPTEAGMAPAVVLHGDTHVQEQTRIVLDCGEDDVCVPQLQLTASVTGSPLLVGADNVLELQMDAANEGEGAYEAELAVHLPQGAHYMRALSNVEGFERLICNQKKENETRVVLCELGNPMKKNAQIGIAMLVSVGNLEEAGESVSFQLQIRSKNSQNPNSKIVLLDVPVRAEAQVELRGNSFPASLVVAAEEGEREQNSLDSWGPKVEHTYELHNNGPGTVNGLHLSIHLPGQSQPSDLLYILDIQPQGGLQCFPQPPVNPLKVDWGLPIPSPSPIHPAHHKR
Sequence of Integrin alpha-IIb/beta-3 (P08514 891-1039 limits assumed): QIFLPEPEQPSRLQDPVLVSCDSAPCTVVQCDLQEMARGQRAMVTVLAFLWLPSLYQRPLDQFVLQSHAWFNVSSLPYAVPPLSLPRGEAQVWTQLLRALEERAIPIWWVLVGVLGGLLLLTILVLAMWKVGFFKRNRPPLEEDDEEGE

Sequence of Integrin alpha-V/beta-3 (P05106 27-788 limits assumed): as the sequence (P05106 27-788 limits assumed) above
Sequence of Integrin alpha-V/beta-3 (P06756 31-889 limits assumed): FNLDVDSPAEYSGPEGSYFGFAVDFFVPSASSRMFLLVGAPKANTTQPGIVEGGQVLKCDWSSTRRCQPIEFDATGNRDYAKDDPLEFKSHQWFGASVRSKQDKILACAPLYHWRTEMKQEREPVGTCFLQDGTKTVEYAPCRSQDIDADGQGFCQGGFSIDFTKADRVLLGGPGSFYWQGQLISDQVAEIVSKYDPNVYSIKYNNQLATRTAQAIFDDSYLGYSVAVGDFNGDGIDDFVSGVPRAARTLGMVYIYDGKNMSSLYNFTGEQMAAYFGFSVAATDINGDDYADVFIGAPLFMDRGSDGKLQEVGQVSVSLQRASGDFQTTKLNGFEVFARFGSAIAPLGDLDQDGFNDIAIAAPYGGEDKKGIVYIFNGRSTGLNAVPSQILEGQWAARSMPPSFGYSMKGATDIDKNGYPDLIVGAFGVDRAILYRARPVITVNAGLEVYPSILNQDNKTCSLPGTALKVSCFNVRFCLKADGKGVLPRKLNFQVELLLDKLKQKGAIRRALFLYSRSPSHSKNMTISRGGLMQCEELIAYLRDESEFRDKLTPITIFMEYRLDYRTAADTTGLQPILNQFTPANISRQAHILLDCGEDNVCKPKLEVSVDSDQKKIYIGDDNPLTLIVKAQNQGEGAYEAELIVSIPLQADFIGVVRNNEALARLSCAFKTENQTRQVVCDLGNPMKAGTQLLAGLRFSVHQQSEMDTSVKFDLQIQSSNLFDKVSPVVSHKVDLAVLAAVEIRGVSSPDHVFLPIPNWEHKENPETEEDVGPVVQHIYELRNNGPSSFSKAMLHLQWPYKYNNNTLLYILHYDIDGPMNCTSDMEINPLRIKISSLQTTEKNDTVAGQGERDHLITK
Sequence of Integrin alpha-V/beta-3 (P06756 891-1048 limits assumed): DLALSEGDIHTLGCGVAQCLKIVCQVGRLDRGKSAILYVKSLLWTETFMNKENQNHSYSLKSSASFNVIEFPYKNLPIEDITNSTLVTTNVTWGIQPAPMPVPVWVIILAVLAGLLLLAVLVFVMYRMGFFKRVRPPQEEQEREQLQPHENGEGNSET

In general, Ki refers to a measure of affinity in units of concentration, obtained from inhibition or displacement. A lower Ki goes with a stronger hold on the target. `O=C(O)CC(NC(=O)C1CC(=O)N(c2cccc(NC3=NCCN3)c2)C1)c1cccnc1` (stereo not drawn) had a Ki on Integrin alpha-V/beta-3 of 5.1 nM. This counts as single-digit nanomolar.
The same measure, in the same setting: then `NC(N)=Nc1ccc(Cl)c(N2CC(C(=O)NC(CC(=O)O)c3cccnc3)CC2=O)c1` (stereo not drawn), with 52.7 nM.
On the same count and under the same terms, as for `NC(N)=Nc1ccc(F)c(N2CC(C(=O)NC(CC(=O)O)c3cccnc3)CC2=O)c1` (stereo not drawn), the figure is 2.9 nM.
For the molecule `O=C(O)C[C@H](NC(=O)[C@H]1CC(=O)N(c2cccc(NC(=O)NCc3ccccc3)c2)C1)c1cccc(F)c1`, the Ki in experiment [1] is > 25000 nM; at Integrin alpha-V/beta-3, > 1000 nM.
The matching figures for `O=C(O)C[C@@H](NC(=O)[C@@H]1CC(=O)N(c2cccc(NC3=NCCCN3)c2)C1)c1ccc2c(c1)OCO2`: > 25000 nM and 7.3 nM.
For `O=C(O)CC(NC(=O)C1CC(=O)N(c2cccc(NC3=NCCCN3)c2)C1)c1cccnc1` (stereo not drawn), affinity at Integrin alpha-V/beta-3 was put at a Ki of 1.4 nM.
Turning to `O=C(O)C[C@@H](NC(=O)[C@@H]1CC(=O)N(c2cccc(NC(=O)NCc3ccccc3)c2)C1)c1cccc(F)c1`, the figures for the inhibitory constant (Ki) (in experiment [1]; at Integrin alpha-V/beta-3) were > 25000 nM and 154 nM, respectively.
On to `O=C(O)C[C@H](NC(=O)[C@@H]1CC(=O)N(c2cccc(NC3=NCCCN3)c2)C1)c1ccc2c(c1)OCO2`, for which the Ki amounted to 2100 nM in experiment [1] and 0.1 nM on Integrin alpha-V/beta-3.
As to `O=C(O)CC(NC(=O)C1CC(=O)N(c2cccc(NC(=O)NCc3ccccc3)c2)C1)c1cccnc1` (stereo not drawn), the affinity on Integrin alpha-V/beta-3, expressed as Ki, was 10.4 nM. That is a double-digit nanomolar value.
At Integrin alpha-V/beta-3, `O=C(O)CC(NC(=O)C1CC(=O)N(c2cccc(NC(=O)NCc3ccccc3)c2)C1)c1ccccc1` (stereo not drawn) displayed a Ki of 70.9 nM.
As for `O=C(O)CC(NC(=O)C1CC(=O)N(c2cccc(NC3=NCCCN3)c2)C1)c1ccc2c(c1)OCO2` (stereo not drawn), the inhibition constant Ki at Integrin alpha-V/beta-3 amounted to 0.7 nM.
Consider `O=C(O)C[C@@H](NC(=O)[C@H]1CC(=O)N(c2cccc(NC(=O)NCc3ccccc3)c2)C1)c1cccc(F)c1`, for which the inhibition constant (Ki) was > 25000 nM in experiment [1] and > 1000 nM on Integrin alpha-V/beta-3.
Regarding `O=C(O)CC(NC(=O)C1CC(=O)N(c2cccc(NC(=O)NCc3ccccc3)c2)C1)c1cccc(F)c1` (stereo not drawn), affinity on Integrin alpha-V/beta-3 was put at a Ki of 11.1 nM.
Turning to `O=C(O)CC(NC(=O)C1CC(=O)N(c2cc(NC3=NCCCN3)ccc2F)C1)c1ccc2c(c1)OCO2` (stereo not drawn), the Ki on Integrin alpha-V/beta-3 worked out at 0.5 nM.
Still for that read-out and setting: as for `O=C(O)CC(NC(=O)C1CC(=O)N(c2cccc(NC(=O)NCc3ccccc3)c2)C1)c1ccc2c(c1)OCO2` (stereo not drawn), the figure is 2.4 nM.
Still for that read-out and setting: as for `N=C(N)Nc1cccc(N2CC(C(=O)NC(CC(=O)O)c3cccnc3)CC2=O)c1` (stereo not drawn), the figure is 16.6 nM.
In the case of `O=C(O)C[C@H](NC(=O)[C@@H]1CC(=O)N(c2cccc(NC(=O)NCc3ccccc3)c2)C1)c1cccc(F)c1`, the figures for the inhibitory constant (Ki) (in experiment [1]; on Integrin alpha-V/beta-3) were > 25000 nM and 10 nM, respectively.
